Data as given in ChEMBL document CHEMBL2177098, “Synthesis and evaluation of novel ¹⁸F labeled 2-pyridinylbenzoxazole and 2-pyridinylbenzothiazole derivatives as ligands for positron emission tomography (PET) imaging of β-amyloid plaques” (J Med Chem, 2012).

Legend:
Bone [1] = experiment: Drug uptake in ICR mouse bone at 370 kBq/100 ul, iv at 2 mins by gamma-counting analysis; assay type: ADME, organism-based, Bone element; conditions: in vivo
Method in brief: (§1)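 Male ICR mice (5 weeks, about 20 g) got 18F tracer in saline (370 KBq per 100 μL) via tail vein; n = 5 per time point, killed at 2, 10, 30, 60 min. Organs weighed and γ-counted; percent dose per gram wet tissue from comparison with diluted injectate aliquots.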

Stomach [2] = experiment: Drug uptake in ICR mouse stomach assessed per organ at 370 kBq/100 ul, iv at 2 mins by gamma-counting analysis; assay type: ADME, organism-based; conditions: in vivo
Method in brief: (§2)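 Male ICR mice (5 weeks, about 20 g) got 18F tracer in saline (370 KBq per 100 μL) via tail vein; n = 5 per time point, killed at 2, 10, 30, 60 min. Organs removed and γ-counted against diluted injectate; expressed as % injected dose per organ.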

Lung [3] = experiment: Drug uptake in ICR mouse lung at 370 kBq/100 ul, iv at 60 mins by gamma-counting analysis; assay type: ADME, organism-based; conditions: in vivo, 1 h; method in brief: as §1
Heart [4] = experiment: Drug uptake in ICR mouse heart at 370 kBq/100 ul, iv at 2 mins by gamma-counting analysis; assay type: ADME, organism-based; conditions: in vivo; method in brief: as §1
Lung [5] = experiment: Drug uptake in ICR mouse lung at 370 kBq/100 ul, iv at 30 mins by gamma-counting analysis; assay type: ADME, organism-based; conditions: in vivo, 0.5 h; method in brief: as §1
Brain [6] = experiment: Drug uptake in healthy human brain at 370 KBq/100 ul after 1 hr by autoradiographic analysis; assay type: ADME, tissue-based; conditions: in vitro
Bone [7] = experiment: Drug uptake in ICR mouse bone at 370 kBq/100 ul, iv at 30 mins by gamma-counting analysis; assay type: ADME, organism-based, Bone element; conditions: in vivo, 0.5 h; method in brief: as §1
Stomach [8] = experiment: Drug uptake in ICR mouse stomach assessed per organ at 370 kBq/100 ul, iv at 10 mins by gamma-counting analysis; assay type: ADME, organism-based; conditions: in vivo; method in brief: as §2
Intestine [9] = experiment: Drug uptake in ICR mouse intestine assessed per organ at 370 kBq/100 ul, iv at 2 mins by gamma-counting analysis; assay type: ADME, organism-based; conditions: in vivo; method in brief: as §2
[10] = Displacement of [125I]-IMPY from amyloid beta (1 to 42) fibrils after 2 hrs by gamma-counting analysis
Method in brief: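 Competition binding with aggregated Aβ1-42 fibrils and [125I]IMPY (60000−100000 cpm/100 μL) in 0.05% BSA (1 mL total); inhibitors 10⁻⁴−10^−8.5 M in ethanol. Incubated 37 °C for 2 h, then GF/B vacuum filtration with PBS (0.02 M, pH 7.4) washes and γ counting. Three repeats; IC50 converted to Ki by Cheng−Prusoff.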

Lung [11] = experiment: Drug uptake in ICR mouse lung at 370 kBq/100 ul, iv at 10 mins by gamma-counting analysis; assay type: ADME, organism-based; conditions: in vivo; method in brief: as §1
Brain [12] = experiment: Drug uptake in ICR mouse brain at 370 kBq/100 ul, iv at 10 mins by gamma-counting analysis; assay type: ADME, organism-based; conditions: in vivo; method in brief: as §1
Stomach [13] = experiment: Drug uptake in ICR mouse stomach assessed per organ at 370 kBq/100 ul, iv at 30 mins by gamma-counting analysis; assay type: ADME, organism-based; conditions: in vivo, 0.5 h; method in brief: as §2
[14] = n-Octanol-PBS buffer partition coefficient, log D of the compound at 1.5 MBq after 3 mins at pH 7.4; assay type: physicochemical
Method in brief: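 The tracer was partitioned between n-octanol and PBS by vortexing for 3 min at room temperature, then centrifuged for 5 min at 3000 rpm. Samples of the octanol (50 μL) and aqueous (500 μL) layers were counted. log D is the log of the octanol/PBS counts-per-gram ratio. The octanol layer was repartitioned until values were consistent. Measured in triplicate and repeated three times.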

Bone [15] = experiment: Drug uptake in ICR mouse bone at 370 kBq/100 ul, iv at 10 mins by gamma-counting analysis; assay type: ADME, organism-based, Bone element; conditions: in vivo; method in brief: as §1
Brain [16] = experiment: Ratio of drug uptake in brain at 2 mins to drug uptake in brain at 60 mins in ICR mouse at 370 KBq/100 ul, iv; assay type: ADME, organism-based; conditions: in vivo
Method in brief: (§3)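 Normal male ICR mice (5 weeks, about 20 g) received the ¹⁸F tracer in saline (370 KBq per 100 μL) by tail-vein injection. Groups of n = 5 were killed at 2, 10, 30 and 60 min. Organs were removed, weighed and γ-counted against diluted aliquots of the injectate, giving % dose per gram. Stomach and intestine were expressed per organ. The brain ratio is 2 min/60 min uptake. Values are mean ± SD.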

Blood [17] = experiment: Drug uptake in ICR mouse blood at 370 kBq/100 ul, iv at 10 mins by gamma-counting analysis; assay type: ADME, organism-based; conditions: in vivo; method in brief: as §1
Spleen [18] = experiment: Drug uptake in ICR mouse spleen at 370 kBq/100 ul, iv at 10 mins by gamma-counting analysis; assay type: ADME, organism-based; conditions: in vivo; method in brief: as §1
Heart [19] = experiment: Drug uptake in ICR mouse heart at 370 kBq/100 ul, iv at 30 mins by gamma-counting analysis; assay type: ADME, organism-based; conditions: in vivo, 0.5 h; method in brief: as §1
Spleen [20] = experiment: Drug uptake in ICR mouse spleen at 370 kBq/100 ul, iv at 30 mins by gamma-counting analysis; assay type: ADME, organism-based; conditions: in vivo, 0.5 h; method in brief: as §1
Lung [21] = experiment: Drug uptake in ICR mouse lung at 370 kBq/100 ul, iv at 2 mins by gamma-counting analysis; assay type: ADME, organism-based; conditions: in vivo; method in brief: as §1
Blood [22] = experiment: Drug uptake in ICR mouse blood at 370 kBq/100 ul, iv at 60 mins by gamma-counting analysis; assay type: ADME, organism-based; conditions: in vivo, 1 h; method in brief: as §1
Brain [23] = experiment: Drug uptake in ICR mouse brain at 370 kBq/100 ul, iv at 60 mins by gamma-counting analysis; assay type: ADME, organism-based; conditions: in vivo, 1 h; method in brief: as §1
Blood [24] = experiment: Drug uptake in ICR mouse blood at 370 kBq/100 ul, iv at 2 mins by gamma-counting analysis; assay type: ADME, organism-based; conditions: in vivo; method in brief: as §1
Liver [25] = experiment: Drug uptake in ICR mouse liver at 370 kBq/100 ul, iv at 2 mins by gamma-counting analysis; assay type: ADME, organism-based; conditions: in vivo; method in brief: as §1
Kidney [26] = experiment: Drug uptake in ICR mouse kidney at 370 kBq/100 ul, iv at 30 mins by gamma-counting analysis; assay type: ADME, organism-based; conditions: in vivo, 0.5 h; method in brief: as §1
Liver [27] = experiment: Drug uptake in ICR mouse liver at 370 kBq/100 ul, iv at 10 mins by gamma-counting analysis; assay type: ADME, organism-based; conditions: in vivo; method in brief: as §1
Kidney [28] = experiment: Drug uptake in ICR mouse kidney at 370 kBq/100 ul, iv at 10 mins by gamma-counting analysis; assay type: ADME, organism-based; conditions: in vivo; method in brief: as §1
Liver [29] = experiment: Drug uptake in ICR mouse liver at 370 kBq/100 ul, iv at 30 mins by gamma-counting analysis; assay type: ADME, organism-based; conditions: in vivo, 0.5 h; method in brief: as §1
Heart [30] = experiment: Drug uptake in ICR mouse heart at 370 kBq/100 ul, iv at 60 mins by gamma-counting analysis; assay type: ADME, organism-based; conditions: in vivo, 1 h; method in brief: as §1
Spleen [31] = experiment: Drug uptake in ICR mouse spleen at 370 kBq/100 ul, iv at 2 mins by gamma-counting analysis; assay type: ADME, organism-based; conditions: in vivo; method in brief: as §1
Stomach [32] = experiment: Drug uptake in ICR mouse stomach assessed per organ at 370 kBq/100 ul, iv at 60 mins by gamma-counting analysis; assay type: ADME, organism-based; conditions: in vivo, 1 h; method in brief: as §3
Intestine [33] = experiment: Drug uptake in ICR mouse intestine assessed per organ at 370 kBq/100 ul, iv at 30 mins by gamma-counting analysis; assay type: ADME, organism-based; conditions: in vivo, 0.5 h; method in brief: as §2
Heart [34] = experiment: Drug uptake in ICR mouse heart at 370 kBq/100 ul, iv at 10 mins by gamma-counting analysis; assay type: ADME, organism-based; conditions: in vivo; method in brief: as §1
Brain [35] = experiment: Drug uptake in wild type C57BL6 mouse brain at 370 KBq/100 ul after 1 hr by autoradiographic analysis; assay type: ADME, tissue-based; conditions: in vitro
Method in brief: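 Paraffin brain sections from 12-month-old male control C57BL6 mice were deparaffinized through xylene and graded ethanol, then held in PBS (0.2 M, pH 7.4) for 30 min. They were incubated with the ¹⁸F tracer (370 KBq per 100 μL) for 1 h at room temperature. Sections were washed in 40% EtOH, rinsed with water for 1 min, dried, and exposed to a phosphor plate for 2 h. The same sections were then stained with thioflavin S.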

Brain [36] = experiment: Drug uptake in ICR mouse brain at 370 kBq/100 ul, iv at 2 mins by gamma-counting analysis; assay type: ADME, organism-based; conditions: in vivo; method in brief: as §1
Kidney [37] = experiment: Drug uptake in ICR mouse kidney at 370 kBq/100 ul, iv at 2 mins by gamma-counting analysis; assay type: ADME, organism-based; conditions: in vivo; method in brief: as §1
Spleen [38] = experiment: Drug uptake in ICR mouse spleen at 370 kBq/100 ul, iv at 60 mins by gamma-counting analysis; assay type: ADME, organism-based; conditions: in vivo, 1 h; method in brief: as §1
Intestine [39] = experiment: Drug uptake in ICR mouse intestine assessed per organ at 370 kBq/100 ul, iv at 60 mins by gamma-counting analysis; assay type: ADME, organism-based; conditions: in vivo, 1 h; method in brief: as §2
Bone [40] = experiment: Drug uptake in ICR mouse bone at 370 kBq/100 ul, iv at 60 mins by gamma-counting analysis; assay type: ADME, organism-based, Bone element; conditions: in vivo, 1 h; method in brief: as §1
Intestine [41] = experiment: Drug uptake in ICR mouse intestine assessed per organ at 370 kBq/100 ul, iv at 10 mins by gamma-counting analysis; assay type: ADME, organism-based; conditions: in vivo; method in brief: as §2
Liver [42] = experiment: Drug uptake in ICR mouse liver at 370 kBq/100 ul, iv at 60 mins by gamma-counting analysis; assay type: ADME, organism-based; conditions: in vivo, 1 h; method in brief: as §1
Blood [43] = experiment: Drug uptake in ICR mouse blood at 370 kBq/100 ul, iv at 30 mins by gamma-counting analysis; assay type: ADME, organism-based; conditions: in vivo, 0.5 h; method in brief: as §1
Brain [44] = experiment: Drug uptake in ICR mouse brain at 370 kBq/100 ul, iv at 30 mins by gamma-counting analysis; assay type: ADME, organism-based; conditions: in vivo, 0.5 h; method in brief: as §1
Kidney [45] = experiment: Drug uptake in ICR mouse kidney at 370 kBq/100 ul, iv at 60 mins by gamma-counting analysis; assay type: ADME, organism-based; conditions: in vivo, 1 h; method in brief: as §1

CNc1ccc(-c2nc3ccc(OCC[18F])cc3s2)cn1
Drug uptake (Bone [1]): 2.04 % ID/g
Drug uptake (Stomach [2]): 3.61 %ID
Drug uptake (Lung [3]): 2.72 % ID/g
Drug uptake (Heart [4]): 5.59 % ID/g
Drug uptake (Lung [5]): 3.57 % ID/g
Drug uptake (Brain [6]): Not Active
Drug uptake (Bone [7]): 3.77 % ID/g
Drug uptake (Stomach [8]): 5.61 %ID
Drug uptake (Intestine [9]): 12.06 %ID
Ki [10]: 10.1 nM
Drug uptake (Lung [11]): 3.02 % ID/g
Drug uptake (Brain [12]): 4.54 % ID/g
Drug uptake (Stomach [13]): 4.63 %ID
logD at 0.05 h [14]: 3.59
Drug uptake (Bone [15]): 2.43 % ID/g
Ratio (Brain [16]): 2.78
Drug uptake (Blood [17]): 3.94 % ID/g
Drug uptake (Spleen [18]): 3.29 % ID/g
Drug uptake (Heart [19]): 3.33 % ID/g
Drug uptake (Spleen [20]): 2.87 % ID/g
Drug uptake (Lung [21]): 5.85 % ID/g
Drug uptake (Blood [22]): 4.45 % ID/g
Drug uptake (Brain [23]): 2.83 % ID/g
Drug uptake (Blood [24]): 4.31 % ID/g
Drug uptake (Liver [25]): 10.4 % ID/g
Drug uptake (Kidney [26]): 3.62 % ID/g
Drug uptake (Liver [27]): 5.94 % ID/g
Drug uptake (Kidney [28]): 4.42 % ID/g
Drug uptake (Liver [29]): 4.28 % ID/g
Drug uptake (Heart [30]): 3.7 % ID/g
Drug uptake (Spleen [31]): 4.52 % ID/g
Drug uptake (Stomach [32]): 3.67 %ID
Drug uptake (Intestine [33]): 25.23 %ID
Drug uptake (Heart [34]): 3.11 % ID/g
Drug uptake (Brain [35]): Not Active
Drug uptake (Brain [36]): 7.87 % ID/g
Drug uptake (Kidney [37]): 9.57 % ID/g
Drug uptake (Spleen [38]): 2.86 % ID/g
Drug uptake (Intestine [39]): 19 %ID
Drug uptake (Bone [40]): 6.7 % ID/g
Drug uptake (Intestine [41]): 11.15 %ID
Drug uptake (Liver [42]): 3.06 % ID/g
Drug uptake (Blood [43]): 4.45 % ID/g
Drug uptake (Brain [44]): 3.38 % ID/g
Drug uptake (Kidney [45]): 3.45 % ID/g
